Test results: ChEMBL document CHEMBL4219067, “Synthesis and activity evaluation of a series of cholanamides as modulators of the liver X receptors” (Bioorg Med Chem, 2018)
The source made the active and inactive calls. The calls are words filed in the database; no cut-off is given here.

Experiments:
Assay type in all cases: cell-based
[1] = target: T1, Oxysterols receptor LXR-alpha (Homo sapiens) (UniProt Q13133); assay: Agonist activity at human full length LXRalpha expressed in […] cells co-expressing human pSG5/RXRalpha at 10 uM after 18 hrs by luciferase reporter gene assay relative to GW3965
T1 sequence (whole entry): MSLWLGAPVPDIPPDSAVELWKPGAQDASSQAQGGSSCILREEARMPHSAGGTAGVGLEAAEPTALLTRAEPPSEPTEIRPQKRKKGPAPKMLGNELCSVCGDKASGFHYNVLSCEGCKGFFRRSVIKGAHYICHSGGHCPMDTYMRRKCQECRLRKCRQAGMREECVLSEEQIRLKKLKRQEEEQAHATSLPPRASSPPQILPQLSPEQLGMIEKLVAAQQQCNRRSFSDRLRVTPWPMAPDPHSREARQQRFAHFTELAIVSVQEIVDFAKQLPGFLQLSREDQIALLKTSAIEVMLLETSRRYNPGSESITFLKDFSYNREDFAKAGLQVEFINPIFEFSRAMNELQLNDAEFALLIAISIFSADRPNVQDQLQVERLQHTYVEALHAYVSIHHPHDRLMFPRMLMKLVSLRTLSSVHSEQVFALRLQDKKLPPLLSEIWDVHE
Method in brief: (§1)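 BHK21 cells co-transfected with an RXR plasmid, a full-length human LXRα or LXRβ expression vector and the pGL3/LRELuc reporter. Steroids were added alone at 10 µM and luciferase activity was read. Activity is expressed as % induction relative to GW3965 1 µM (100%). Means ± S.E. of 3 independent experiments; one-way ANOVA with Dunnett's test versus the no-steroid control.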

[2] = target: T1, Oxysterols receptor LXR-alpha (Homo sapiens); assay: Antagonist activity at human full length LXRalpha expressed in […] cells co-expressing human pSG5/RXRalpha assessed as inhibition of GW3965-induced receptor activation at 10 uM after 18 hrs by luciferase reporter gene assay
Method in brief: (§2)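 Antagonist mode in BHK21 cells co-transfected with an RXR plasmid, a full-length human LXRα or LXRβ vector and the pGL3/LRELuc luciferase reporter. Steroids at 10 µM were co-administered with the synthetic agonist GW3965. Luciferase output is given as % of the GW3965 1 µM response. Means ± S.E., n=3 independent experiments; Dunnett's test after one-way ANOVA.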

[3] = target: T2, Oxysterols receptor LXR-beta (Homo sapiens) (UniProt P55055); assay: Agonist activity at human full length LXRbeta expressed in […] cells co-expressing human pSG5/RXRalpha at 10 uM after 18 hrs by luciferase reporter gene assay relative to GW3965; method in brief: as §1
T2 sequence (whole entry): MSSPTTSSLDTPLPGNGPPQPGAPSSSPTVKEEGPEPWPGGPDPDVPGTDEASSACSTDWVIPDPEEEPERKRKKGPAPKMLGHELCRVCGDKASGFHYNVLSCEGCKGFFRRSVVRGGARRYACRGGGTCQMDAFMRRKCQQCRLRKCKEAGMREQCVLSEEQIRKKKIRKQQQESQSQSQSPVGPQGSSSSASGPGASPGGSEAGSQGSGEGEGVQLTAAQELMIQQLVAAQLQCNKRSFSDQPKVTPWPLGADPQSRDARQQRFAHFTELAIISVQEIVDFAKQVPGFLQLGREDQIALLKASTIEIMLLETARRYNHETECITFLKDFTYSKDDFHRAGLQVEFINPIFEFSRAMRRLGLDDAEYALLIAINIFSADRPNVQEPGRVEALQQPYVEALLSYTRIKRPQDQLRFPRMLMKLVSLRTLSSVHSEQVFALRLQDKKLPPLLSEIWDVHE

[4] = target: T2, Oxysterols receptor LXR-beta (Homo sapiens); assay: Antagonist activity at human full length LXRbeta expressed in […] cells co-expressing human pSG5/RXRalpha assessed as inhibition of GW3965-induced receptor activation at 10 uM after 18 hrs by luciferase reporter gene assay; method in brief: as §2

Row | Structure (SMILES) | Activity [1] | inhibition [2] | Activity [3] | inhibition [4]
1 | C[C@H](CCC(=O)N(C)C)[C@H]1CC[C@H]2[C@@H]3C[C@@H]4OC[C@@]5(CC[C@@H](O)C=C45)[C@H]3CC[C@]12C | Active | – | – | inactive
2 | C[C@H](CCC(=O)N(C)C)[C@H]1CC[C@H]2[C@@H]3CC=C4C[C@@H](O)CC[C@]4(C)[C@H]3CC[C@]12C | Active | Active | Active | Active
3 | C[C@H](CCC(=O)N(C)C)[C@H]1CC[C@H]2[C@@H]3CC[C@@H]4C[C@H](O)CC[C@]4(C)[C@H]3CC[C@]12C | Active | – | inactive | –
4 | C[C@H](CCC(=O)N(C)C)[C@H]1CC[C@H]2[C@@H]3C[C@H](O)[C@@H]4C[C@H](O)CC[C@]4(C)[C@H]3CC[C@]12C | – | Active | Active | Active

Next, values leading:

Row | Activity [1] | inhibition [2] | Activity [3] | inhibition [4] | Structure (SMILES)
5 | inactive | Active | inactive | Active | C[C@H](CCC(=O)N(C)C)[C@H]1CC[C@H]2[C@@H]3CC[C@H]4C[C@H](O)[C@@H]5C[C@]4(CO5)[C@H]3CC[C@]12C
6 | inactive | Active | inactive | Active | C[C@H](CCC(=O)N(C)C)[C@H]1CC[C@H]2[C@@H]3CC[C@H]4C[C@@H](O)[C@@H]5C[C@]4(CO5)[C@H]3CC[C@]12C
